Source: ChEMBL document CHEMBL4376872, “Scaffold Hopping of Natural Product Evodiamine: Discovery of a Novel Antitumor Scaffold with Excellent Potency against Colon Cancer” (J Med Chem, 2020)

Key:
[1] = Toxicity in mouse xenografted with human HCT116 cells assessed as reduction in body weight at 0.5 mg/kg, ip qd for 21 days administration starting from 10 days after tumor cell implantation measured every 2 or 4 days till the end of the treatment period; type: organism-based; conditions: in vivo
Summary of the method: (§1)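 Nude mice bearing HCT116 xenografts were given intraperitoneal doses on 21 consecutive days, with n = 6 per group including an untreated control group. Body weight was recorded to assess toxicity. Data are mean ± SEM, compared with the control group by Student's t test.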

[2] = tested on: HCT-116; assay: Antitumor activity against human HCT116 cells xenografted in mouse assessed as reduction in tumor growth at 0.5 mg/kg, ip qd for 21 days administration starting from 10 days after tumor cell implantation measured every 2 or 4 days till the end of the treatment period relative to control; type: functional; conditions: HCT-116, ip, read-out: TGI
Summary of the method: (§2)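 HCT116 xenografts in nude mice; intraperitoneal dosing on 21 consecutive days; tumour growth inhibition (TGI) versus untreated control, with body weight recorded. n = 6 mice per group; mean ± SEM; significance by Student's t test versus control.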

[3] = tested on: HCT-116; assay: Antiproliferative activity against human HCT116 cells assessed as reduction in cell viability incubated for 72 hrs by CCK8 assay; type: functional, cell-based; conditions: HCT-116, 72 h
[4] = tested on: MDA-MB-435; assay: Antiproliferative activity against human MDA-MB-435 cells assessed as reduction in cell viability incubated for 72 hrs by CCK8 assay; type: functional, cell-based; conditions: MDA-MB-435, 72 h
[5] = tested on: A549; assay: Antiproliferative activity against human A549 cells assessed as reduction in cell viability incubated for 72 hrs by CCK8 assay; type: functional, cell-based; conditions: A549, 72 h
[6] = Aqueous solubility of compound at pH 7.4; type: physicochemical
[7] = tested on: HCT-116; assay: Antitumor activity against human HCT116 cells xenografted in mouse assessed as reduction in tumor growth at 16 mg/kg, ip qd for 21 days administration starting from 10 days after tumor cell implantation measured every 2 or 4 days till the end of the treatment period relative to control; type: functional; conditions: HCT-116, ip, read-out: TGI; summary of the method: as §2
[8] = Toxicity in mouse xenografted with human HCT116 cells assessed as reduction in body weight at 16 mg/kg, ip qd for 21 days administration starting from 10 days after tumor cell implantation measured every 2 or 4 days till the end of the treatment period; type: organism-based; conditions: in vivo; summary of the method: as §1

Structure (SMILES)	Activity [1]	inhibition in vivo at 0.5 mg/kg [2] [%]	IC50 [3] [µM]	IC50 [4] [µM]	IC50 [5] [µM]	solubility [6] [mg/mL]	inhibition in vivo at 16 mg/kg [7] [%]	Activity [8]
CC[C@@]1(O)C(=O)OCc2c1cc1n(c2=O)Cc2cc3c(CN(C)C)c(O)ccc3nc2-1 [TOPOTECAN]	Toxic	68.5	–	–	–	–	–	–
COc1ccc2c(c1)cc1n2CCn2c-1[n+](C)c1ccc(F)cc1c2=O	–	–	87.2	> 200	> 200	0.85	66.6	Non-Toxic
